Values after ≈ are worked out from the molar mass of the structure shown. Active and inactive are the calls of the source. The rule behind the calls is not given here.
Legend:
[1] = Water solubility was determined; format: ADME
How it was run: (§1)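 Compound combined with buffered solution at the stated pH, sonicated, shaken 1 h and filtered. Filtrate concentration measured by UV against standards of known concentration; reported in mg/mL.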

[2] = target: T1, C5a anaphylatoxin chemotactic receptor 1 (Homo sapiens) (UniProt P21730); experiment: (§2) Effect on uM; no effect
T1 sequence (whole entry): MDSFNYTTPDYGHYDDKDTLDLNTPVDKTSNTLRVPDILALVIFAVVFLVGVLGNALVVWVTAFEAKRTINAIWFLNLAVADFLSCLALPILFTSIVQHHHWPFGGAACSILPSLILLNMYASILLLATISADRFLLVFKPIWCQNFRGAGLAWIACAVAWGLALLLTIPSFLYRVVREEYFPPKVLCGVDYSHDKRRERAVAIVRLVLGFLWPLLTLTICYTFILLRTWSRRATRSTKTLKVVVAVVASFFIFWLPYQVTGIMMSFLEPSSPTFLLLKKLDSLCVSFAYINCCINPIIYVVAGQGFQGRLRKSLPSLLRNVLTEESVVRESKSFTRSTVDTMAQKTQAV

[3] = target: T2, Cysteinyl leukotriene receptor 1 (Cavia porcellus) (UniProt Q2NNR5); experiment: as §2
T2 sequence (whole entry): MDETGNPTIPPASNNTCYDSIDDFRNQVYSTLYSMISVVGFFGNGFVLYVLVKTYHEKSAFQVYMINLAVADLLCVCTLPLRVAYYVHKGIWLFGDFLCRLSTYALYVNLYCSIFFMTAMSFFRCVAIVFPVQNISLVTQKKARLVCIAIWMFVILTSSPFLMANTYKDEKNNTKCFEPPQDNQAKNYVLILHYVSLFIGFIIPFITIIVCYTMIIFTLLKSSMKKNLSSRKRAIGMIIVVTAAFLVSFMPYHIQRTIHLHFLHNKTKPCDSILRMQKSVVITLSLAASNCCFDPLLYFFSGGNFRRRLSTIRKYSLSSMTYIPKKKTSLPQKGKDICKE

[4] = target: Leukotriene B4 receptor 1 (Homo sapiens) (UniProt Q15722); experiment: as §2
Sequence of Leukotriene B4 receptor 1 (Homo sapiens) (Q15722 whole entry): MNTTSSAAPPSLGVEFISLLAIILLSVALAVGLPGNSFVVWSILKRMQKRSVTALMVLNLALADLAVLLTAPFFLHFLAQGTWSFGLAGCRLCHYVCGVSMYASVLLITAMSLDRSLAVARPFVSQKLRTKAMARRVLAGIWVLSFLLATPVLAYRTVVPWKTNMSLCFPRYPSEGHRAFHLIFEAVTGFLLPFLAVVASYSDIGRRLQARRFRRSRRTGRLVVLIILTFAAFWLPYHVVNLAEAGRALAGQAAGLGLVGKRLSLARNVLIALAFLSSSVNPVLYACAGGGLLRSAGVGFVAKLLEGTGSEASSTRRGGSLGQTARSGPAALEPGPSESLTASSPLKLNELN

[5] = Water solubility at pH 5; format: physicochemical; how it was run: as §1
[6] = Water solubility at pH 6; format: physicochemical; how it was run: as §1
Homo sapiens [7] = species on record: Homo sapiens; experiment: Inhibitory activity against PAF-induced aggregation of human platelets suspended in plasma; format: functional
Rattus norvegicus [8] = experiment: In vivo inhibitory activity against PAF induced plasma level of N-acetyl-beta-D-glucosaminidase (NAGA) and hematocrit (plasma extravasation) in male rat after i.v. administration; format: functional; details: iv
Rattus norvegicus [9] = experiment: In vivo inhibitory activity against PAF induced plasma level of N-acetyl-beta-D-glucosaminidase (NAGA) and hematocrit (plasma extravasation) in male rat after p.o. administration; format: functional; details: po
Rattus norvegicus [10] = experiment: In vivo inhibitory activity against PAF induced plasma level of N-acetyl-beta-D-glucosaminidase (NAGA) and hematocrit (plasma extravasation) in female rat after p.o. administration; format: functional; details: po
Cavia porcellus [11] = experiment: In vivo inhibitory activity against PAF induced bronchoconstriction in male guinea pigs; format: functional; details: read-out: ID50 (the source's name)
[12] = Water solubility at pH 7.4; format: physicochemical; how it was run: as §1
[13] = target: Platelet-activating factor receptor (Homo sapiens, UniProt P25105); experiment: Inhibition of the binding of [3H]C18-Platelet activating factor to human platelet membrane preparation
Sequence of Platelet-activating factor receptor (P25105 whole entry): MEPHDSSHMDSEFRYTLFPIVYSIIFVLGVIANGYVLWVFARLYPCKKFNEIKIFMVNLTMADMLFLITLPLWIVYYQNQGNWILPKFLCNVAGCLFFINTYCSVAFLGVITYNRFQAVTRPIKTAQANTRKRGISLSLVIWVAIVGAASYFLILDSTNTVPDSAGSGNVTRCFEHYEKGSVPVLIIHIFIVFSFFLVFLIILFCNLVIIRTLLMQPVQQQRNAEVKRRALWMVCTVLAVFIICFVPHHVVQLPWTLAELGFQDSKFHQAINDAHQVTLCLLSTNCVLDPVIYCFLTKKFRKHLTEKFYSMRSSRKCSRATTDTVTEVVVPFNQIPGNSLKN

Cavia porcellus [14] = experiment: In vivo inhibitory activity against PAF induced bronchoconstriction in female guinea pigs; format: functional; details: read-out: ID50 (the source's name)
Homo sapiens [15] = species on record: Homo sapiens; experiment: Inhibitory activity against PAF-induced aggregation of human platelets suspended in buffer [washed platelets (WP)]; format: functional
Rattus norvegicus [16] = experiment: Effect against PAF induced plasma level of N-acetyl-beta-D-glucosaminidase (NAGA) and plasma extravasation in male rat at a dose of 1 mg/kg by single administration after 6 hour; format: functional
[17] = tested on: Angiotensin II receptor (Oryctolagus cuniculus); experiment: Effect on uM; no effect

SMILES | solubility [1] | inhibition [2] | inhibition [3] | inhibition [4] | solubility [5] | solubility [6] | IC50 (Homo sapiens [7]) | ED50 (Rattus norvegicus [8]) | ED50 (Rattus norvegicus [9]) | ED50 (Rattus norvegicus [10]) | ED50 (Cavia porcellus [11]) | IC50 [13] | other results
CCCOc1c(OCCCO)cc([C@@H]2CC[C@@H](c3cc(OC)c(OC)c(OC)c3)O2)cc1S(=O)(=O)CC(C)=O | 100 µg/mL (≈ 176 µM) | inactive | inactive | inactive |  |  |  |  |  |  |  |  | 
CCCOc1c(OCCCn2ccnc2)cc([C@@H]2CC[C@@H](c3cc(OC)c(OC)c(OC)c3)O2)cc1S(=O)(=O)CC(C)=O |  | inactive | inactive | inactive | 5500 µg/mL (≈ 8920 µM) | 800 µg/mL (≈ 1300 µM) |  |  |  |  |  |  | 
CCCOc1c(OC)cc([C@@H]2CC[C@@H](c3cc(OC)c(OC)c(OC)c3)O2)cc1S(=O)(=O)CCO | 2 µg/mL (≈ 3.92 µM) |  |  |  |  |  | 55 nM | 0.1 mg/kg | 2.3 mg/kg | 0.1 mg/kg | 0.19 mg/kg |  | 
CCCOc1c(OCCCOP(=O)([O-])O)cc([C@@H]2CC[C@@H](c3cc(OC)c(OC)c(OC)c3)O2)cc1S(=O)(=O)CC(C)=O.[K+] |  | inactive | inactive | inactive |  |  |  |  |  |  |  |  | solubility [12]: > 30000 µg/mL
CCCOc1c(OC)cc([C@H]2CC[C@H](c3cc(OC)c(OC)c(OC)c3)O2)cc1S(C)(=O)=O (single isomer, unassigned) |  |  |  |  |  |  |  |  |  |  |  | 9 nM | 
CCCOc1c(OCCCN2CCOCC2)cc([C@@H]2CC[C@@H](c3cc(OC)c(OC)c(OC)c3)O2)cc1S(=O)(=O)CC(C)=O |  | inactive | inactive | inactive | 5400 µg/mL (≈ 8490 µM) | 900 µg/mL (≈ 1420 µM) | 19 nM | 0.037 mg/kg | 0.15 mg/kg | 0.2 mg/kg | 0.06 mg/kg | 2.5 nM | ED50 (Cavia porcellus [14]): 0.04 mg/kg; IC50 (Homo sapiens [15]): 1 nM; inhibition in vivo at 1 mg/kg (Rattus norvegicus [16]): 60%; inhibition [17]: inactive

— ChEMBL document CHEMBL1126126, “Development, synthesis, and biological evaluation of (-)-trans-(2S,5S)-2-[3-[(2-oxopropyl)sulfonyl]-4-n-propoxy-5-(3- hydroxypropoxy)-phenyl]-5-(3,4,5-trimethoxyphenyl)tetrahydrofuran, a potent orally active platelet-activating factor (PAF) antagonist and its water-soluble prodrug phosphate ester” (J Med Chem, 1992)
